These results are taken from BindingDB's records for doi:10.1016/j.bmcl.2012.01.074 (Spanish National Cancer Research Centre (Cnio), 2012).

Broadly, the IC50 is the concentration needed to halve the response being measured.

Each structure is given as a SMILES string.

For this test, the target named is Phosphatidylinositol 3-kinase regulatory subunit alpha/4,5-bisphosphate 3-kinase catalytic subunit alpha isoform (Homo sapiens, UniProt P27986+P42336). In words: Inhibition of PI3K p110alpha/p85alpha. An outline of the steps: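 Biochemical kinase assay following the kit manufacturer's protocol with a modified kinase buffer (50 mM HEPES pH 7.5, 3 mM MgCl2, 100 mM NaCl, 1 mM EGTA, 0.04% CHAPS, 2 mM TCEP, 0.01 mg/ml BGG); 10 nM enzyme; ATP 50 µM; values are averages of two independent experiments, each in duplicate.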
Chain of Phosphatidylinositol 3-kinase regulatory subunit alpha/4,5-bisphosphate 3-kinase catalytic subunit alpha isoform (P27986 whole entry, canonical isoform): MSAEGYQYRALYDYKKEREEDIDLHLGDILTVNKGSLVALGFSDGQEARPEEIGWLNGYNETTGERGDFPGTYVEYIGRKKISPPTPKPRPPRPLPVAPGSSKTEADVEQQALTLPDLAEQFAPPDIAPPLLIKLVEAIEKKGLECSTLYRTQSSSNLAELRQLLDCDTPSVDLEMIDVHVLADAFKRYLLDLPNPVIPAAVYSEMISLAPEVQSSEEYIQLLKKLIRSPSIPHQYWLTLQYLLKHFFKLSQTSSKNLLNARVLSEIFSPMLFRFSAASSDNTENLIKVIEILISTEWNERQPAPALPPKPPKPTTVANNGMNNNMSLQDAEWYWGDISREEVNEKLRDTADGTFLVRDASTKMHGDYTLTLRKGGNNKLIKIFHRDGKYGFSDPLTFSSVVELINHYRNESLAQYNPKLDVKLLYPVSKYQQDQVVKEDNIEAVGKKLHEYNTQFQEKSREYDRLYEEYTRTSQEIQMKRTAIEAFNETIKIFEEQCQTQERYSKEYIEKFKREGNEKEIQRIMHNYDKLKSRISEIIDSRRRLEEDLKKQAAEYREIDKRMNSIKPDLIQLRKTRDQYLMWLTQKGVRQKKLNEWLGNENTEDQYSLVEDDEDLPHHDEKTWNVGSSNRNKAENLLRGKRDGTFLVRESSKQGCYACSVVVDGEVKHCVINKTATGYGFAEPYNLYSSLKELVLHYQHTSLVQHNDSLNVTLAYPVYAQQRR
Chain of Phosphatidylinositol 3-kinase regulatory subunit alpha/4,5-bisphosphate 3-kinase catalytic subunit alpha isoform (P42336 whole entry, canonical isoform): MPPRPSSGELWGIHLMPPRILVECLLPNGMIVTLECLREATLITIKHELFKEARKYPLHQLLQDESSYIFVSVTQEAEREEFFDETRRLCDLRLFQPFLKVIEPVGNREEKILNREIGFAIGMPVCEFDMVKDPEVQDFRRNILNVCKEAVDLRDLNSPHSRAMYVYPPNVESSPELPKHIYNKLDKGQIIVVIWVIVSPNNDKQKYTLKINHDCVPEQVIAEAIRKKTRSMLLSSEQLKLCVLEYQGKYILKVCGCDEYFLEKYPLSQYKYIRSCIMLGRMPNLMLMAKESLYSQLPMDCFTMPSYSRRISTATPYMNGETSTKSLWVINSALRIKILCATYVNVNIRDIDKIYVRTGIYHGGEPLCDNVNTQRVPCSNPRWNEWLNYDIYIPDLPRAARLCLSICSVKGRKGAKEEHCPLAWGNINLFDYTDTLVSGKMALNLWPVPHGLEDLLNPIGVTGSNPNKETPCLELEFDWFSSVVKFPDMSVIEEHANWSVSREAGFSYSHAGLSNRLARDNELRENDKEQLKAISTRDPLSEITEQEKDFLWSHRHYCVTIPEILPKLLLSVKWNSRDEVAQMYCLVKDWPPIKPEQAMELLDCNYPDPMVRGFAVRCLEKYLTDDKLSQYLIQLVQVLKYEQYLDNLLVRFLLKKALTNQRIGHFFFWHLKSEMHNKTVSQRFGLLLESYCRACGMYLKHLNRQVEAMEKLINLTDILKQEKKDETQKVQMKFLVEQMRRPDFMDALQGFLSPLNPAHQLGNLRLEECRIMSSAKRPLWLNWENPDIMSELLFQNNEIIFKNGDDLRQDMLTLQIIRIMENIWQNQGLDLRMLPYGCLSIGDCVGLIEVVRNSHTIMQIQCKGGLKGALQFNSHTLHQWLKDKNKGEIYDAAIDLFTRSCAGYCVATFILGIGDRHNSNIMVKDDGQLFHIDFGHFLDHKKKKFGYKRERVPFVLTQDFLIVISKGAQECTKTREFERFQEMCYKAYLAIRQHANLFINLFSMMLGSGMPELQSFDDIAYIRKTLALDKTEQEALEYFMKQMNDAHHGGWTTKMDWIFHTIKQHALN
`CNC(=O)c1cn2cc(-c3cccc4[nH]ncc34)nc(N3CCOCC3)c2n1`: the IC50 came out at 110 nM.
With `CCNC(=O)c1cn2cc(-c3cccc4[nH]ncc34)nc(N3CCOCC3)c2n1` the figure was 92 nM; with `O=C(NCCN1CCOCC1)c1cn2cc(-c3cccc4[nH]ncc34)nc(N3CCOCC3)c2n1`, 38 nM; with `Cc1cn2cc(-c3cccc(O)c3)nc(N3CCOCC3)c2n1`, 96 nM.
As for `Oc1cccc(-c2cn3cc(C4CC4)nc3c(N3CCOCC3)n2)c1`, the IC50 was found to be 340 nM. Compared with the last compound, the IC50 is about 3.5-fold higher.
With `Oc1cccc(-c2cn3cc(C(F)(F)F)nc3c(N3CCOCC3)n2)c1` the figure was 108 nM; with `OCc1cn2cc(-c3cccc(O)c3)nc(N3CCOCC3)c2n1`, 639 nM.
Regarding `Oc1cccc(-c2cn3cc(CN4CCOCC4)nc3c(N3CCOCC3)n2)c1`, the IC50 amounted to 444 nM.
`CC(=O)N1CCN(Cc2cn3cc(-c4cccc(O)c4)nc(N4CCOCC4)c3n2)CC1` displayed an IC50 of 451 nM.
With `O=C1CN(Cc2cn3cc(-c4cccc(O)c4)nc(N4CCOCC4)c3n2)CCN1` the figure was 540 nM.
